From ChEMBL document CHEMBL1151705, “Novel azalides derived from 16-membered macrolides. Part II: Isolation of the linear 9-formylcarboxylic acid and its sequential macrocyclization with an amino alcohol or an azidoamine” (2008)
Values after ≈ are worked out from the molar mass of the structure shown.

Assays:
Type in all cases: functional
[1] = system: Streptococcus pneumoniae; assay: Antimicrobial activity against Streptococcus pneumoniae 9 expressing mefA after 20 hrs by agar dilution method; conditions: Streptococcus pneumoniae, 20 h; read-out: MIC
Outline: (§1)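 Streptococci, H. influenzae and M. catarrhalis were precultured on blood agar plates. Suspensions of about 10⁶ CFU/ml were inoculated onto sensitivity disk agar supplemented with 5% horse blood and incubated at 37 °C for 20 h. MIC was read as the lowest drug concentration with no visible growth.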

[2] = system: Moraxella catarrhalis; assay: Antimicrobial activity against drug-susceptible Moraxella catarrhalis 2 after 20 hrs by agar dilution method; conditions: Moraxella catarrhalis, 20 h; read-out: MIC; outline: as §1
[3] = system: Haemophilus influenzae; assay: Antimicrobial activity against drug-susceptible Haemophilus influenzae 2 after 20 hrs by agar dilution method; conditions: Haemophilus influenzae, 20 h; read-out: MIC; outline: as §1
[4] = system: Staphylococcus aureus; assay: Antimicrobial activity against Staphylococcus aureus 4 constitutively expressing ermA after 20 hrs by agar dilution method
Outline: (§2)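 Agar dilution MIC. S. aureus seed culture was grown in sensitivity test broth. Cell suspension (about 10⁶ CFU/ml) was inoculated onto sensitivity disk agar with 5% horse blood and incubated at 37 °C for 20 h. MIC was the lowest drug concentration that prevented visible growth.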

[5] = system: Haemophilus influenzae; assay: Antimicrobial activity against drug-susceptible Haemophilus influenzae 1 after 20 hrs by agar dilution method; conditions: Haemophilus influenzae, 20 h; read-out: MIC; outline: as §1
[6] = system: Haemophilus influenzae; assay: Antimicrobial activity against drug-susceptible Haemophilus influenzae 3 after 20 hrs by agar dilution method; conditions: Haemophilus influenzae, 20 h; read-out: MIC; outline: as §1
[7] = system: Streptococcus pneumoniae; assay: Antimicrobial activity against Streptococcus pneumoniae 8 expressing inducible ermB after 20 hrs by agar dilution method; conditions: Streptococcus pneumoniae, 20 h; read-out: MIC; outline: as §1
[8] = system: Staphylococcus aureus; assay: Antimicrobial activity against drug-susceptible Staphylococcus aureus 3 after 20 hrs by agar dilution method; conditions: Staphylococcus aureus, 20 h; read-out: MIC; outline: as §2
[9] = system: Streptococcus pneumoniae; assay: Antimicrobial activity against Streptococcus pneumoniae 7 expressing inducible ermB after 20 hrs by agar dilution method; conditions: Streptococcus pneumoniae, 20 h; read-out: MIC; outline: as §1
[10] = system: Streptococcus pyogenes; assay: Antimicrobial activity against drug-susceptible Streptococcus pyogenes 1 after 20 hrs by agar dilution method; conditions: Streptococcus pyogenes, 20 h; read-out: MIC; outline: as §1
[11] = system: Haemophilus influenzae; assay: Antimicrobial activity against drug-susceptible Haemophilus influenzae 4 after 20 hrs by agar dilution method; conditions: Haemophilus influenzae, 20 h; read-out: MIC; outline: as §1
[12] = system: Staphylococcus aureus; assay: Antimicrobial activity against Staphylococcus aureus 6 expressing inducible ermB after 20 hrs by agar dilution method; outline: as §2
[13] = system: Staphylococcus aureus; assay: Antimicrobial activity against drug-susceptible Staphylococcus aureus 2 after 20 hrs by agar dilution method; conditions: Staphylococcus aureus, 20 h; read-out: MIC; outline: as §2
[14] = system: Moraxella catarrhalis; assay: Antimicrobial activity against drug-susceptible Moraxella catarrhalis 1 after 20 hrs by agar dilution method; conditions: Moraxella catarrhalis, 20 h; read-out: MIC; outline: as §1
[15] = system: Streptococcus pneumoniae; assay: Antimicrobial activity against Streptococcus pneumoniae 5 constitutively expressing ermB/mefA after 20 hrs by agar dilution method; conditions: Streptococcus pneumoniae, 20 h; read-out: MIC; outline: as §1
[16] = system: Streptococcus pneumoniae; assay: Antimicrobial activity against Streptococcus pneumoniae 10 expressing mefA after 20 hrs by agar dilution method; conditions: Streptococcus pneumoniae, 20 h; read-out: MIC; outline: as §1
[17] = system: Streptococcus pneumoniae; assay: Antimicrobial activity against drug-susceptible Streptococcus pneumoniae 2 after 20 hrs by agar dilution method; conditions: Streptococcus pneumoniae, 20 h; read-out: MIC; outline: as §1
[18] = system: Staphylococcus aureus; assay: Antimicrobial activity against drug-susceptible Staphylococcus aureus 209P JC-1 after 20 hrs by agar dilution method; conditions: Staphylococcus aureus, 209P, 20 h; read-out: MIC; outline: as §2
[19] = system: Streptococcus pyogenes; assay: Antimicrobial activity against Streptococcus pyogenes 2 constitutively expressing ermB after 20 hrs by agar dilution method; outline: as §1
[20] = system: Streptococcus pyogenes; assay: Antimicrobial activity against Streptococcus pyogenes 3 expressing mefA after 20 hrs by agar dilution method; conditions: Streptococcus pyogenes, 20 h; read-out: MIC; outline: as §1
[21] = system: Staphylococcus aureus; assay: Antimicrobial activity against Staphylococcus aureus 5 expressing inducible ermB after 20 hrs by agar dilution method; conditions: Staphylococcus aureus, 20 h; read-out: MIC; outline: as §2
[22] = system: Streptococcus pneumoniae; assay: Antimicrobial activity against Streptococcus pneumoniae 6 constitutively expressing ermB after 20 hrs by agar dilution method; conditions: Streptococcus pneumoniae, 20 h; read-out: MIC; outline: as §1
[23] = system: Streptococcus pneumoniae; assay: Antimicrobial activity against drug-susceptible Streptococcus pneumoniae DP1 Type1 after 20 hrs by agar dilution method; conditions: Streptococcus pneumoniae, 20 h; read-out: MIC; outline: as §1

| SMILES | MIC [1] [µg/mL] | MIC [2] [µg/mL] | MIC [3] [µg/mL] | MIC [4] [µg/mL] | MIC [5] [µg/mL] | MIC [6] [µg/mL] | MIC [7] [µg/mL] | MIC [8] [µg/mL] | MIC [9] [µg/mL] | MIC [10] [µg/mL] | MIC [11] [µg/mL] | MIC [12] [µg/mL] | MIC [13] [µg/mL] | MIC [14] [µg/mL] | MIC [15] [µg/mL] | MIC [16] [µg/mL] | MIC [17] [µg/mL] | MIC [18] [µg/mL] | MIC [19] [µg/mL] | MIC [20] [µg/mL] | further results |
| --- | --- | --- | --- | --- | --- | --- | --- | --- | --- | --- | --- | --- | --- | --- | --- | --- | --- | --- | --- | --- | --- |
| CCOC(=O)[C@H]1[C@H](C)O[C@@H](O[C@H]2[C@H](N(C)C)[C@@H](O)[C@H](O[C@H]3[C@@H](CC=O)C[C@@H](C)[C@@H](OC(C)=O)CN(CCCCc4ccccc4)C[C@@H](C)OC(=O)C[C@@H](OC(=O)CC)[C@@H]3OC)O[C@@H]2C)C[C@@]1(C)OC(C)=O | 2 (≈ 1.99 µM) | > 128 | > 128 | > 128 | > 128 | > 128 | > 128 | 4 (≈ 3.97 µM) | > 128 | 2 (≈ 1.99 µM) | > 128 | 8 (≈ 7.94 µM) | > 128 | 8 (≈ 7.94 µM) | > 128 | 2 (≈ 1.99 µM) | 2 (≈ 1.99 µM) | 4 (≈ 3.97 µM) | > 128 | 4 (≈ 3.97 µM) | MIC [21]: 4 µg/mL (≈ 3.97 µM); MIC [22]: > 128 µg/mL; MIC [23]: 1 µg/mL (≈ 0.993 µM) |
| CCC(=O)O[C@@H]1CC(=O)NCCCN(CCCc2ccnc3ccccc23)C[C@H](O)[C@H](C)C[C@H](CC=O)[C@H](O[C@@H]2O[C@H](C)[C@@H](O)[C@H](N(C)C)[C@H]2O)[C@H]1OC | 32 (≈ 42.2 µM) | 8 (≈ 10.5 µM) | 8 (≈ 10.5 µM) | > 128 | 64 (≈ 84.3 µM) | 64 (≈ 84.3 µM) | > 128 | 64 (≈ 84.3 µM) | > 128 | 16 (≈ 21.1 µM) | 128 (≈ 169 µM) | 64 (≈ 84.3 µM) | 32 (≈ 42.2 µM) | 8 (≈ 10.5 µM) | > 128 | 32 (≈ 42.2 µM) | 16 (≈ 21.1 µM) | 64 (≈ 84.3 µM) | > 128 | 128 (≈ 169 µM) | MIC [21]: 64 µg/mL (≈ 84.3 µM); MIC [22]: > 128 µg/mL; MIC [23]: 16 µg/mL (≈ 21.1 µM) |
| CCOC(=O)[C@H]1[C@H](C)O[C@@H](O[C@H]2[C@H](N(C)C)[C@@H](O)[C@H](O[C@H]3[C@@H](CC=O)C[C@@H](C)[C@@H](O)CN(CCCCc4ccccc4)CCCNC(=O)C[C@@H](OC(=O)CC)[C@@H]3OC)O[C@@H]2C)C[C@@]1(C)OC(C)=O | 0.25 (≈ 0.259 µM) | 0.25 (≈ 0.259 µM) | 0.5 (≈ 0.519 µM) | > 128 | 8 (≈ 8.3 µM) | 2 (≈ 2.07 µM) | 16 (≈ 16.6 µM) | 0.25 (≈ 0.259 µM) | 16 (≈ 16.6 µM) | 0.13 (≈ 0.135 µM) | 4 (≈ 4.15 µM) | 0.5 (≈ 0.519 µM) | 1 (≈ 1.04 µM) | 0.13 (≈ 0.135 µM) | > 128 | 0.25 (≈ 0.259 µM) | 0.25 (≈ 0.259 µM) | 0.25 (≈ 0.259 µM) | > 128 | 0.5 (≈ 0.519 µM) | MIC [21]: 0.25 µg/mL (≈ 0.259 µM); MIC [22]: > 128 µg/mL; MIC [23]: 0.13 µg/mL (≈ 0.135 µM) |
| CCOC(=O)[C@H]1[C@H](C)O[C@@H](O[C@H]2[C@H](N(C)C)[C@@H](O)[C@H](O[C@H]3[C@@H](CC=O)C[C@@H](C)[C@@H](OC(C)=O)CN(CCCCc4ccccc4)C[C@@H](C)NC(=O)C[C@@H](OC(=O)CC)[C@@H]3OC)O[C@@H]2C)C[C@@]1(C)OC(C)=O | 1 (≈ 0.994 µM) | 1 (≈ 0.994 µM) | 4 (≈ 3.98 µM) | > 128 | > 128 | 16 (≈ 15.9 µM) | 32 (≈ 31.8 µM) | 2 (≈ 1.99 µM) | 32 (≈ 31.8 µM) | 0.5 (≈ 0.497 µM) | 16 (≈ 15.9 µM) | 2 (≈ 1.99 µM) | 4 (≈ 3.98 µM) | 1 (≈ 0.994 µM) | > 128 | 1 (≈ 0.994 µM) | 1 (≈ 0.994 µM) | 1 (≈ 0.994 µM) | > 128 | 1 (≈ 0.994 µM) | MIC [21]: 1 µg/mL (≈ 0.994 µM); MIC [22]: > 128 µg/mL; MIC [23]: 0.5 µg/mL (≈ 0.497 µM) |
